We go through 167 variants from the RNAGym collection of RNA variant scans (doi:10.1126/science.aae0568).

B1: tRNA (parent)
chain: GUUCCGUUGGCGUAAUGGUAACGCGUCUCCCUCCUAAGGAGAAGACUGCGGGUUCGAGUCCCGUACGGAACG

This sample holds only a part of the variants without activity. Some results are limits rather than exact numbers.

Variants of B1 are the subject of this series. Description: yeast fitness relative to wild type (ratio to wild type); higher = fitter; tRNA-Arg(CCU), competitive growth, 37 C, YPD. The essentials: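 The tRNA-Arg(CCU) gene variants were made by chemical synthesis with a 3% per-site mutation rate at 69 sites and inserted at the native genomic locus of Saccharomyces cerevisiae. After pooling, the strains were competed in YPD at 37°C for 24 hours in six parallel replicates. Gene amplicons from the start population and each end population were read by 100-nucleotide paired-end sequencing, and Darwinian fitness relative to wild type was taken from genotype frequency changes. Genotypes needed ≥ 100 starting reads, and estimates < 0.5 were set to 0.5.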
Take C46G G68A: the yeast fitness was 0.825. The same measure for U3C G12C: 0.716; for A37G G39A A40G G41A A43G: at most 0.5; for C31G A45U C62U: 0.876. Regarding G41A A42C G50C, the yeast fitness was found to be 0.622.

On to A20U C31U G51C, for which the yeast fitness was 0.562. Take U26C G67C: the yeast fitness came to 0.833. The same measure for U16A G17A C22G C49U C61U G68C: at most 0.5; for C27A C31G: 0.957. Then C4U G48A C60G, with at most 0.5.

U2A G9C G17A C60G: the yeast fitness was determined as 0.572.

Consider U8C G18C C33U A65C A69C, for which the yeast fitness is 0.549. Then A15G C31A G41C C49U, with at most 0.5; and G23C C29A G38A, with at most 0.5.

As for G12A G38A C60G, the yeast fitness was at most 0.5. The same measure for C4G U8C G17A C27G A36U C62G: 0.607. Then A14G C31U C55A A70G, with at most 0.5; and G6A C22G U47A A65G, with at most 0.5. The same measure for A37G U64A: 0.61; for A14C A20U C31U: at most 0.5; for G17C G18A C27U C46U G58A: at most 0.5. As for A21U G51C, the yeast fitness was at most 0.5.

With C5A C34U A40G, the yeast fitness was found to be 0.727.

Consider G10A C62G, for which the yeast fitness worked out at 0.64. Then U3A C27A A43G, with 0.586. The same measure for G39C A43C A57C: 0.628; for U13A C66A: 0.619; for U7C C62G A69U: 0.565.

On to C4U G10A C24U C62U, for which the yeast fitness came to 0.723. As to A20U C49U A69U, the yeast fitness came out at 0.683.

For the variant A20C C30A A45U C60U, the yeast fitness was at most 0.5. Then A43C A70U, with 1.06; and U35C A37U A43C C46U C49U G68A, with at most 0.5.

As to C24G G39C A45G U54A, the yeast fitness is at most 0.5. The same measure for U7G G10A C11G C27U A40U: 0.538; for C11U G44A G63A: 0.74. As to U3C U26G G63A, the yeast fitness was at most 0.5. Then G9A G44A C55A A57U, with at most 0.5; and C46A G52A G63C, with 0.555; and G18A G39C, with 0.757.

As for A20C C66U, the yeast fitness turned out to be 0.931. For the variant U3C U7A U28G A43U G56C A57U G67A, the yeast fitness is at most 0.5. Then G9A U26G C55G, with 0.57; and C4G C34G A37U A42U C61U, with at most 0.5; and A21G C27A G39C C55U A65C, with at most 0.5. On to U32C C55G, for which the yeast fitness was determined as 0.629. The same measure for A15G U26A G41A U64A A70C: at most 0.5; for C11G A21U C27A C61G: 0.531; for G6A U7A G38C: 0.603. Then C11G A15U C34A A42C G48A C55U, with at most 0.5; and C4G A45U C49U A65U, with at most 0.5.

As to A15G C27G A42G G63A, the yeast fitness is at most 0.5. The same measure for U28G G67A: 0.69; for U3C C31G G67U: at most 0.5. For C31A G56C A57G C62U, the yeast fitness was at most 0.5. The same measure for U3G C30U G48C G68C: 0.526; for C5U A37C A70C: 0.631. Then C30U G50C C66U, with 0.526; and C5U G17A C55A G67A A70G, with at most 0.5; and U3C C4G, with 0.891. Then G9A A37C U54C G67C, with at most 0.5; and U26A C49U A65C, with 0.742. Take C11U A15G A65G: the yeast fitness stood at 0.766. The same measure for A42U G44A G51A: 0.669; for U32A C49A U53C C66G: at most 0.5; for U3A G44A A45C U53A C55A U59C C62U: 0.534. Then C5U C11U A36U C66U, with at most 0.5; and U32G C34U G52A, with 0.589; and G17C C24G C46G, with 0.519. Then G17U C46G U54G, with at most 0.5. Regarding C31A U35A A36U U47C C55U, the yeast fitness stood at 0.518.

For U19C C46G A69U, the yeast fitness was 0.803. Turning to A15U G25C, the yeast fitness was found to be 0.583. With U28C C46U, the yeast fitness amounted to 0.911.

Consider G10A A15U A21C G25C C66U G67U G68A, for which the yeast fitness is at most 0.5. Then C24U C29U A42G C55U, with at most 0.5.

For the variant U2A C46A G51C, the yeast fitness came out at 0.599. Consider U28C G52C U64A, for which the yeast fitness was at most 0.5. The same measure for A14C U28A G44A C55A: at most 0.5; for C5A U16A A42C: at most 0.5; for A20G C27A G48A: 0.762. Then U3C A20G A57U, with 0.597.

Turning to A40U U47A G58C, the yeast fitness is 0.579.

With C4A C34U A57U, the yeast fitness was at most 0.5. As to C4U G12A C62G, the yeast fitness amounted to 0.53. The same measure for U13A A20G A21G A65C: at most 0.5; for G17A U35G U59C: at most 0.5; for U28A C29A C46U C55G: at most 0.5. The same measure for U59C C62A: 0.75. Then G17A G58C C62U, with 0.543. As to C27G A37G U53A, the yeast fitness is 0.632. On to G12A A37G A65C, for which the yeast fitness is at most 0.5.

With G12C A42U C46U C55G, the yeast fitness was at most 0.5. The same measure for C5U A14U A21G G68C: 0.588; for C30G G48C G52A G67U: at most 0.5; for A14U A45G U53C A65U: at most 0.5. The same measure for A15C A42G G67C: at most 0.5; for U2G G44A G51C: at most 0.5; for U19G A42U C46U: 0.569. The same measure for U13G A45U A70C: 0.649; for C29A G52C G68A: at most 0.5. For the variant G6A A20U C29G C49G G63C, the yeast fitness was at most 0.5. Then U16C G56A, with 1.01; and A36U A70G, with 0.607; and G23A G38C, with 0.599. The same measure for C11G A42U C49G G58C A69U: at most 0.5; for C11A C31A C61G A65C A70C: at most 0.5.

Regarding G41C C66U, the yeast fitness worked out at 0.83. As for C5A A15U C31G G39A G58A, the yeast fitness was at most 0.5. Then G12A A36U A37G, with 0.543.

C11G G18C A20U C33G C34G G50C: the yeast fitness stood at 0.632. The same measure for C4U A36C G48A: 0.71; for C31G U47G C49G C60U C62G: at most 0.5; for C11U C27G A42C G68A: at most 0.5. The same measure for C5U U16G A65C: 0.612. Then C5U C29U C31U U54G A65U G67A, with at most 0.5; and U19A A45G A57C, with at most 0.5. For the variant G18A C29G A37G G44C, the yeast fitness came out at 0.598.

With U19C U32C A40C G41A, the yeast fitness is 0.674. The same measure for U13A A40G A43C G50A G67C: at most 0.5. The same measure for G6C U7C G23C C24A C49U C60A: at most 0.5; for A15C U26A A40C: 0.63; for U2G G6A C49G: at most 0.5.

Regarding U3C G9C, the yeast fitness amounted to 0.712. The same measure for C11U A14C C27U C31U C33A G67C: at most 0.5; for C22U C29U G41A C62G: at most 0.5. Then C11U C22U, with 0.855; and A15C C34G, with 0.59; and A36G C55A C60U, with at most 0.5. Then C11U C49G A57C G67U, with at most 0.5; and G12C C61U C66G, with at most 0.5; and A15C U28G A45G G51C A70G, with 0.584. Take C4U G58C: the yeast fitness was found to be 1.02. Then C11U U28A U54C, with at most 0.5; and C24U A45U G58A A65G, with 0.794. Then C33G G51C C66G G67C, with at most 0.5; and G17C C29G U32G G38A U53C, with at most 0.5; and G18C C30U A42G C55A, with 0.533. The same measure for A42U C62U A70C: 0.594; for A14C A45C: 0.702; for A15C U16C C27U C31G A69C: at most 0.5.

U2A G6A C27G A42U A43U: the yeast fitness is at most 0.5. The same measure for C5A C29A C34G: at most 0.5; for G51C U54C C66U: at most 0.5; for U19C A36G A43G C60U C62U A70C: at most 0.5. For the variant C5A C30A A57G, the yeast fitness was 0.565. Then A14U G17A G23A G68C, with at most 0.5. Then C11U U19G C27U U47C A70U, with at most 0.5. The same measure for G9C U26C C34G A37G: 0.591.

G25U A36U: the yeast fitness worked out at 0.531. The same measure for C4G A40G A45U: at most 0.5; for U3C U13C U16A C61A U64C: 0.582; for U3C U32C A42U: 0.686. Then A37U C62U C66G, with at most 0.5.

On to U2C A42C C66U, for which the yeast fitness is 0.574.

For C27G G39C C61U, the yeast fitness is 0.577. The same measure for C31U C55G: 0.629; for C4U C31U A37U: 0.617; for U28G C29G: 0.608. With C5G U53G A65U, the yeast fitness worked out at 0.612. Regarding C11A C24G C30G C55G, the yeast fitness was at most 0.5. The same measure for U54C C62U G68C: at most 0.5; for G6C G41C C49G U54C U59G G63A C66U: at most 0.5. Then C30G C33U G58A, with at most 0.5; and A21U U59A A69C, with at most 0.5; and U16A U47C A65U, with 0.727.

For the variant U3A A21G A45G A69C, the yeast fitness was found to be 0.726.
